From ChEMBL document CHEMBL3091303, “1,3-Dialkyl-substituted tetrahydropyrimido[1,2-f]purine-2,4-diones as multiple target drugs for the potential treatment of neurodegenerative diseases” (Bioorg Med Chem, 2013)

Columns and labels:
[1] = target: T1, Amine oxidase [flavin-containing] B (Homo sapiens, UniProt P27338); assay: Inhibition of human MAO-B
T1 sequence (P27338 whole entry): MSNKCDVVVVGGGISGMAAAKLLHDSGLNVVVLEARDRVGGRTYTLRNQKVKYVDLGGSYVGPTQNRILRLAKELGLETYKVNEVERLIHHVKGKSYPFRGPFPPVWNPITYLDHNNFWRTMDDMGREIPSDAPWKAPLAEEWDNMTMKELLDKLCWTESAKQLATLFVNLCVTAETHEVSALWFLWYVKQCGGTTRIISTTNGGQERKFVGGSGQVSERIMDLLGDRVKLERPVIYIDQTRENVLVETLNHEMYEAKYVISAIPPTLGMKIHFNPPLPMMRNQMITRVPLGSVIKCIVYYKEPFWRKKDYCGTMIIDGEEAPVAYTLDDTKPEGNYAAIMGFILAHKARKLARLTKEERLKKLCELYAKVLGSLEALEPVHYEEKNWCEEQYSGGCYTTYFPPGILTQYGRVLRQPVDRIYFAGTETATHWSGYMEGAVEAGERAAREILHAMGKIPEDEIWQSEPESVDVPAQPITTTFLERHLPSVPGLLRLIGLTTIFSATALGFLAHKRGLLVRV

Adenosine receptor A1 [2] = target: T2, Adenosine receptor A1 (Rattus norvegicus, UniProt P25099); assay: Displacement of [3H]CCPA from adenosine A1 receptor in rat brain cortex; type: tissue-based
T2 sequence (P25099 whole entry): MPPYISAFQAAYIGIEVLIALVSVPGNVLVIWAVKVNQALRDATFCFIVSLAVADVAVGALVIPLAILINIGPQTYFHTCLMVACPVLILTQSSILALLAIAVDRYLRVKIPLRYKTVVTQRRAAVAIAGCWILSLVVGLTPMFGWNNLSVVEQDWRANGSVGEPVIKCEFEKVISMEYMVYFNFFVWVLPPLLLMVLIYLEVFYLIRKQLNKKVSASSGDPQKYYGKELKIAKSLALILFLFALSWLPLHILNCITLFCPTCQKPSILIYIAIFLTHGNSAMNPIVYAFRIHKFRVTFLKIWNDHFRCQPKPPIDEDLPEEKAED
Summary of the method: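 Radioligand binding to rat A1 receptors in rat brain cortical membrane preparations. Values are given as Ki, or as % inhibition of radioligand binding at the indicated concentration.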

Adenosine receptor A2a [3] = target: Adenosine receptor A2a (Rattus norvegicus, UniProt P30543); assay: Displacement of [3H]MSX-2 from adenosine A2A receptor in rat brain striatum; type: tissue-based
[4] = target: T3, Adenosine receptor A3 (Homo sapiens) (UniProt P0DMS8); assay: Displacement of [3H]PSB-11 from human adenosine A3 receptor expressed in CHO cells relative to control; type: cell-based; set-up: concentration or dose not given beside the values; settings: concentration not given here
T3 sequence (whole entry): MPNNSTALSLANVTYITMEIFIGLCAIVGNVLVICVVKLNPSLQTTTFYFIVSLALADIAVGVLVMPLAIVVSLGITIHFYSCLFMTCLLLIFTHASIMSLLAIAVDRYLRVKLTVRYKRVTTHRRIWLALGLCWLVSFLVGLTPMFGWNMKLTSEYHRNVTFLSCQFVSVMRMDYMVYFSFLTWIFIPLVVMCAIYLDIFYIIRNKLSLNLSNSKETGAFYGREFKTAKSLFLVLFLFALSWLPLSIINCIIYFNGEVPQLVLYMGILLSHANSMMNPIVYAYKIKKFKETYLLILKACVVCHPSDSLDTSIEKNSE

Adenosine receptor A3 = target: T4, Adenosine receptor A3 (Homo sapiens, UniProt P0DMS8); assay: Displacement of [3H]PSB-11 from human adenosine A3 receptor expressed in CHO cells; type: cell-based
T4 sequence (P0DMS8 whole entry): T3 sequence (whole entry)

Adenosine receptor A2b = target: T5, Adenosine receptor A2b (Homo sapiens, UniProt P29275); assay: Displacement of [3H]PSB-603 from human adenosine A2B receptor
T5 sequence (P29275 whole entry): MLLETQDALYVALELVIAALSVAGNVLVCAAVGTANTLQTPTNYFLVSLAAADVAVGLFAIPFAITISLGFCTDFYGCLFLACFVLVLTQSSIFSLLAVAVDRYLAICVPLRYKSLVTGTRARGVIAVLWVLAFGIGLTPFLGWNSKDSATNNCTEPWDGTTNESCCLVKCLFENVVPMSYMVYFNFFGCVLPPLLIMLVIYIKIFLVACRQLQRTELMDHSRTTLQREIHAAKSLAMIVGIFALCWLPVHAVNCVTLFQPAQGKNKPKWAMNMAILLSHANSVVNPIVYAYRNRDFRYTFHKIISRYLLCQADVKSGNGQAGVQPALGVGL

[5] = target: T6, MAO-B (amine oxidase [flavin-containing] B) (Homo sapiens, UniProt P27338); assay: Inhibition of human MAO-B at 10 uM relative to control
T6 sequence (P27338 whole entry): T1 sequence (P27338 whole entry)
Summary of the method: (§1)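 Human MAO-A and MAO-B inhibition, screened first at a test concentration of 10 µM.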

[6] = target: T7, Adenosine receptor A2b (Homo sapiens) (UniProt P29275); assay: Displacement of [3H]PSB-603 from human adenosine A2B receptor relative to control; set-up: concentration or dose not given beside the values; settings: concentration not given here
T7 sequence (whole entry): T5 sequence (P29275 whole entry)

Adenosine receptor A2a [7] = target: Adenosine receptor A2a (Homo sapiens, UniProt P29274); assay: Displacement of [3H]MSX-2 from human adenosine A2A receptor expressed in CHO cells; type: cell-based
Summary of the method: (§2)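 Radioligand binding to human receptors recombinantly expressed in Chinese hamster ovary (CHO) cells. Results are Ki, or % inhibition of radioligand binding at the indicated concentration.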

Adenosine receptor A1 [8] = target: T8, Adenosine receptor A1 (Homo sapiens, UniProt P30542); assay: Displacement of [3H]CCPA from human adenosine A1 receptor expressed in CHO cells; type: cell-based; summary of the method: as §2
T8 sequence (P30542 whole entry): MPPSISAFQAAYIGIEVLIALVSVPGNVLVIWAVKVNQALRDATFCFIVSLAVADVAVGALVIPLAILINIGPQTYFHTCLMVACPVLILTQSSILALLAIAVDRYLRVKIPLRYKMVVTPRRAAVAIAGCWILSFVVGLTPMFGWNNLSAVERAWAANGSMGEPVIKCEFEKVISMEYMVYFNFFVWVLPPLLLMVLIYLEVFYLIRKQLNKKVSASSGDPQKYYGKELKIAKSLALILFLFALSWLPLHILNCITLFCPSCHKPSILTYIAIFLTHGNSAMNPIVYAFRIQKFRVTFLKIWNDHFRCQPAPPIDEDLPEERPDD

[9] = target: T9, MAO-A (amine oxidase [flavin-containing] A) (Homo sapiens, UniProt P21397); assay: Inhibition of human MAO-A at 10 uM relative to control; summary of the method: as §1
T9 sequence (P21397 whole entry): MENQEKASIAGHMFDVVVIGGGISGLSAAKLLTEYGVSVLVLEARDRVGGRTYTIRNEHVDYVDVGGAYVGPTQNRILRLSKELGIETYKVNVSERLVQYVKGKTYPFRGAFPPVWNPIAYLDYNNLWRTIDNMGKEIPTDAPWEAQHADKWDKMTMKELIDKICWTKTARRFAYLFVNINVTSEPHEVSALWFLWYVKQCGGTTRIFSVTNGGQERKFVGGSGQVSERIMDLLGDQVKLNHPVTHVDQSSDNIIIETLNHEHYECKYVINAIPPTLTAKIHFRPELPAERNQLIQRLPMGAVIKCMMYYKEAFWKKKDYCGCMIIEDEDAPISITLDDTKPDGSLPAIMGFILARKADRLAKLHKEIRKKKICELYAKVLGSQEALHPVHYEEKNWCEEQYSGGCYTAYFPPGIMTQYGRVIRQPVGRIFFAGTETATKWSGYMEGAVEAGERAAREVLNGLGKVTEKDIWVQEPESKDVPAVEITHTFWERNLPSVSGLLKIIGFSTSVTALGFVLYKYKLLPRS

[10] = target: T10, Amine oxidase [flavin-containing] A (Homo sapiens, UniProt P21397); assay: Inhibition of human MAO-A; summary of the method: as §1
T10 sequence (P21397 whole entry): T9 sequence (P21397 whole entry)

Sequence of Adenosine receptor A2a (Homo sapiens, UniProt P29274) (P29274 whole entry): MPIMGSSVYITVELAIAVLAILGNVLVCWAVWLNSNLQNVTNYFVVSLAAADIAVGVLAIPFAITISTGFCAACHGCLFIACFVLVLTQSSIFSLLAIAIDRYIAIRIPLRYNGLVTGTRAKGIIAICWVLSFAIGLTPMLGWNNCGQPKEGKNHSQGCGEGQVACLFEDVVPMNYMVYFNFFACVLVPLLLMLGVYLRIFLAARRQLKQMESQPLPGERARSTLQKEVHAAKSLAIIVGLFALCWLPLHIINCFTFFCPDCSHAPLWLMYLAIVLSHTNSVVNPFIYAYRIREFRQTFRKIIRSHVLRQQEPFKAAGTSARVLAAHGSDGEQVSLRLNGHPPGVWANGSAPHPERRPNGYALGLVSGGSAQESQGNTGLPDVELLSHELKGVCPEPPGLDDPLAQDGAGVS
Sequence of Adenosine receptor A2a (Rattus norvegicus, UniProt P30543) (P30543 whole entry): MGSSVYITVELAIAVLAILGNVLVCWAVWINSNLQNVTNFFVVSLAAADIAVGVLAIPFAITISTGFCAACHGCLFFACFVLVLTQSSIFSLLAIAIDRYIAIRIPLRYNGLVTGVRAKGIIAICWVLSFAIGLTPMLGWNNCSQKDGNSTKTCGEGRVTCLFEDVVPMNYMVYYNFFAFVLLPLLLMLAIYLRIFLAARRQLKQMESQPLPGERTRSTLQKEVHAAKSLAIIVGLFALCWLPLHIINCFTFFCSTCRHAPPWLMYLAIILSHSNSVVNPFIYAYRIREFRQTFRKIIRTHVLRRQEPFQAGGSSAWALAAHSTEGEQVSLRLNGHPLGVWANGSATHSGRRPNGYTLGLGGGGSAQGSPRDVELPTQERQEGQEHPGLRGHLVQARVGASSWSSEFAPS

Compound | IC50 [1] [µM] | Ki (Adenosine receptor A1 [2]) [µM] | Ki (Adenosine receptor A2a [3]) [µM] | inhibition [4] [%] | Ki (Adenosine receptor A3) [µM] | Ki (Adenosine receptor A2b) [µM] | inhibition at 10 µM [5] [%] | inhibition [6] [%] | Ki (Adenosine receptor A2a [7]) [µM] | Ki (Adenosine receptor A1 [8]) [µM] | inhibition at 10 µM [9] [%] | IC50 [10] [µM]
C#CCn1c(=O)c2c(nc3n2CCCN3c2ccc(F)cc2)n(C)c1=O | > 10 | 1.19 | 1.94 | 22 | > 10 | > 1 | 17 | 7 | 2.12 | 3.61 | – | –
C#CCn1c(=O)c2c(nc3n2CCCN3CC2CCCO2)n(C)c1=O (stereo not given) | > 10 | 0.169 | 1.43 | 9 | > 10 | > 1 | 30 | 6 | 1.11 | 1.15 | – | –
C#CCn1c(=O)c2c(nc3n2CCCN3CCc2cccs2)n(C)c1=O | > 10 | 0.99 | 0.71 | 20 | > 1 | > 1 | 17 | 16 | 0.317 | 1.41 | – | –
Cn1c(=O)c2c(nc3n2CCCN3Cc2cc(Cl)cc(Cl)c2)n(C)c1=O | 0.193 | 0.165 | 1.64 | 14 | > 10 | > 1 | – | 4 | 3.78 | 1.7 | 1 | > 10
C#CCn1c(=O)c2c(nc3n2CCCN3Cc2cccc(OC)c2)n(C)c1=O | 10 | 0.227 | 0.696 | – | – | – | 51 | 8 | 0.322 | 1.33 | 5 | > 10
C#CCn1c(=O)c2c(nc3n2CCCN3C2CCCCC2)n(C)c1=O | > 10 | 0.515 | 0.361 | 25 | > 10 | 17.1 | 26 | – | 0.311 | 2.36 | – | –
C#CCn1c(=O)c2c(nc3n2CCCN3CCc2ccc(OC)cc2)n(C)c1=O | > 10 | 3.14 | 0.288 | 13 | > 1 | > 1 | 25 | 8 | 0.508 | 4.4 | – | –

Continued, values first:

IC50 [1] [µM] | Ki (Adenosine receptor A1 [2]) [µM] | Ki (Adenosine receptor A2a [3]) [µM] | inhibition [4] [%] | Ki (Adenosine receptor A3) [µM] | Ki (Adenosine receptor A2b) [µM] | inhibition at 10 µM [5] [%] | inhibition [6] [%] | Ki (Adenosine receptor A2a [7]) [µM] | Ki (Adenosine receptor A1 [8]) [µM] | inhibition at 10 µM [9] [%] | IC50 [10] [µM] | Compound
1.8 | 1.06 | 0.641 | – | 4.41 | > 1 | – | 16 | 0.417 | 0.605 | 4 | > 10 | C#CCn1c(=O)c2c(nc3n2CCCN3Cc2ccccc2OC)n(C)c1=O
10 | 0.114 | 0.259 | 30 | > 10 | 1.74 | 51 | – | 0.626 | 0.41 | 0 | > 10 | C#CCn1c(=O)c2c(nc3n2CCCN3Cc2cccs2)n(C)c1=O
3.76 | 0.135 | 0.533 | 34 | > 10 | 3.52 | – | – | 0.253 | 0.249 | 5 | > 10 | C#CCn1c(=O)c2c(nc3n2CCCN3Cc2ccccc2)n(C)c1=O
> 10 | 0.501 | 0.276 | 28 | > 10 | > 10 | 37 | 12 | 0.346 | 8.26 | – | – | C#CCn1c(=O)c2c(nc3n2CCCN3CCc2ccc(O)cc2)n(C)c1=O
> 10 | 0.219 | 0.498 | 5 | > 0.1 | > 1 | 33 | -5 | 0.51 | 1.87 | – | – | C#CCn1c(=O)c2c(nc3n2CCCN3CC2CCCCC2)n(C)c1=O
